# In ChEMBL document CHEMBL1275598, “In vitro activity of ceftaroline against community-associated methicillin-resistant, vancomycin-intermediate, vancomycin-resistant, and daptomycin-nonsusceptible Staphylococcus aureus isolates” (2010):
# Legend:
# Type in all cases: functional
# Staphylococcus aureus [1] = experiment: Antimicrobial activity against community-acquired methicillin-resistant Staphylococcus aureus by microdilution method
# In short: (§1)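 MIC by broth microdilution in cation-adjusted Mueller-Hinton broth, following CLSI guidelines; antibiotic powders reconstituted per CLSI. Read visually as the lowest drug concentration well with no visible growth. S. aureus ATCC 29213 and E. faecalis ATCC 29212 served as control strains. CA-MRSA: hospital patients culture-positive within 48 h of admission. DNSSA: patient blood isolates. VISA: obtained from the NARSA program.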
# Staphylococcus aureus [2] = experiment: Bactericidal activity against vancomycin-resistant Staphylococcus aureus assessed as antibiotic concentration that reduced the number of viable cells by =>99.9% by colony count method; conditions: for MBC: Staphylococcus aureus
# In short: (§2)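 MBC per CLSI following microdilution in cation-adjusted Mueller-Hinton broth. Defined as the concentration giving ≥99.9% reduction in viable cells, judged from colony counts of the growth control well against Pearson rejection-value tables. CA-MRSA isolates were hospital patients' isolates with positive MRSA culture within 48 h of admission.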
# Staphylococcus aureus [3] = experiment: Bactericidal activity against community-acquired methicillin-resistant Staphylococcus aureus assessed as antibiotic concentration that reduced the number of viable cells by =>99.9% by colony count method; conditions: for MBC: Staphylococcus aureus; in short: as §2
# Staphylococcus aureus [4] = experiment: Antimicrobial activity against vancomycin-intermediate Staphylococcus aureus by microdilution method
# In short: (§3)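 Broth microdilution per CLSI in cation-adjusted Mueller-Hinton broth. Antibiotic powders were reconstituted per CLSI. The MIC was read visually as the lowest drug concentration with no visible growth. S. aureus ATCC 29213 and E. faecalis ATCC 29212 served as control strains. VISA and VRSA isolates came from the NARSA program.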
# Staphylococcus aureus [5] = experiment: Antimicrobial activity against vancomycin-intermediate Staphylococcus aureus assessed as susceptible isolates by microdilution method
# In short: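 CLSI broth microdilution in cation-adjusted Mueller-Hinton broth. MIC is the lowest concentration well with no visible growth, read by eye. Isolates were classed susceptible from CLSI breakpoints. S. aureus ATCC 29213 and E. faecalis ATCC 29212 were used as MIC control strains.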
# Staphylococcus aureus [6] = experiment: Bactericidal activity against vancomycin-intermediate Staphylococcus aureus assessed as antibiotic concentration that reduced the number of viable cells by =>99.9% by colony count method; conditions: for MBC: Staphylococcus aureus
# In short: (§4)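 MBC per CLSI guidelines. It was taken as the antibiotic concentration giving ≥99.9% reduction in viable cells, based on colony counts from the growth control well and rejection values from Pearson's tables.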
# Staphylococcus aureus [7] = experiment: Antimicrobial activity against daptomycin-nonsusceptible Staphylococcus aureus by microdilution method; in short: as §1
# Staphylococcus aureus [8] = experiment: Antimicrobial activity against daptomycin-nonsusceptible Staphylococcus aureus assessed as susceptible isolates by microdilution method
# In short: (§5)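 MICs by CLSI broth microdilution in cation-adjusted Mueller-Hinton broth, read visually as the lowest concentration with no visible growth. Percentages of susceptible or resistant isolates assigned using CLSI breakpoints. Isolates: CA-MRSA (n = 92, positive within 48 h of admission) and DNSSA (n = 7, blood).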
# Staphylococcus aureus [9] = experiment: Antimicrobial activity against vancomycin-resistant Staphylococcus aureus by microdilution method; in short: as §3
# Staphylococcus aureus [10] = experiment: Bactericidal activity against daptomycin-nonsusceptible Staphylococcus aureus assessed as antibiotic concentration that reduced the number of viable cells by =>99.9% by colony count method; in short: as §4
# Staphylococcus aureus [11] = experiment: Antimicrobial activity against vancomycin intermediate Staphylococcus aureus NRS-17 expressing SCCmec type 2 element by microdilution method; in short: as §1
# Staphylococcus aureus [12] = experiment: Antimicrobial activity against vancomycin intermediate Staphylococcus aureus NRS-19 expressing SCCmec type 2 element by microdilution method; in short: as §1
# Staphylococcus aureus [13] = experiment: Antimicrobial activity against vancomycin intermediate Staphylococcus aureus NRS-22 expressing SCCmec type 2 element by microdilution method; in short: as §1
# Staphylococcus aureus [14] = experiment: Antimicrobial activity against vancomycin intermediate Staphylococcus aureus NRS-26 expressing SCCmec type 2 element by microdilution method; in short: as §1
# Staphylococcus aureus [15] = experiment: Antimicrobial activity against vancomycin intermediate Staphylococcus aureus NRS-27 expressing SCCmec type 2 element by microdilution method; in short: as §1
# Staphylococcus aureus [16] = experiment: Antimicrobial activity against vancomycin intermediate Staphylococcus aureus NRS-68 expressing SCCmec type 2 element by microdilution method; in short: as §1
# Staphylococcus aureus [17] = experiment: Antimicrobial activity against vancomycin intermediate Staphylococcus aureus NRS-73 expressing SCCmec type 4d element by microdilution method; in short: as §1
# Staphylococcus aureus [18] = experiment: Antimicrobial activity against vancomycin intermediate Staphylococcus aureus NRS-118 expressing SCCmec type 1 element by microdilution method; in short: as §1
# Staphylococcus aureus [19] = experiment: Antimicrobial activity against vancomycin intermediate Staphylococcus aureus NRS-402 expressing SCCmec type 2 element by microdilution method; in short: as §1
# Staphylococcus aureus [20] = experiment: Antimicrobial activity against vancomycin intermediate Staphylococcus aureus NRS-403 expressing SCCmec type 2 element by microdilution method; in short: as §1
# Staphylococcus aureus [21] = experiment: Antimicrobial activity against vancomycin resistant Staphylococcus aureus VRS-7 expressing SCCmec element by microdilution method; in short: as §3
# Staphylococcus aureus [22] = experiment: Antimicrobial activity against vancomycin resistant Staphylococcus aureus VRS-8 expressing SCCmec element by microdilution method; in short: as §3
# Staphylococcus aureus [23] = experiment: Antimicrobial activity against vancomycin resistant Staphylococcus aureus VRS-9 expressing SCCmec type 2 element by microdilution method; in short: as §3
# Staphylococcus aureus [24] = experiment: Antimicrobial activity against vancomycin resistant Staphylococcus aureus VRS-10 expressing SCCmec type 2 element by microdilution method; in short: as §3
# Staphylococcus aureus [25] = experiment: Antimicrobial activity against community-acquired methicillin-resistant Staphylococcus aureus assessed as susceptible isolates by microdilution method; in short: as §5
# Staphylococcus aureus [26] = experiment: Antimicrobial activity against community-acquired methicillin-resistant Staphylococcus aureus assessed as resistant isolates by microdilution method; in short: as §5
# Staphylococcus aureus [27] = experiment: Antimicrobial activity against vancomycin-intermediate Staphylococcus aureus assessed as resistant isolates by microdilution method
# In short: (§6)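 CLSI broth microdilution MICs in cation-adjusted Mueller-Hinton broth, read visually as the lowest concentration with no visible growth. Percent of isolates classed susceptible or resistant was assigned using CLSI breakpoints.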
# Staphylococcus aureus [28] = experiment: Antimicrobial activity against vancomycin-resistant Staphylococcus aureus assessed as resistant isolates by microdilution method; in short: as §6
# Staphylococcus aureus [29] = experiment: Antimicrobial activity against daptomycin-nonsusceptible Staphylococcus aureus assessed as resistant isolates by microdilution method; in short: as §5
# Staphylococcus aureus [30] = experiment: Antimicrobial activity against vancomycin-resistant Staphylococcus aureus assessed as susceptible isolates by microdilution method; in short: as §6
# Staphylococcus aureus [31] = experiment: Antimicrobial activity against vancomycin intermediate Staphylococcus aureus NRS-3 expressing SCCmec type 2 element by microdilution method; in short: as §1
# Staphylococcus aureus [32] = experiment: Antimicrobial activity against vancomycin intermediate Staphylococcus aureus NRS-404 expressing SCCmec type 2 element by microdilution method; in short: as §1
# Staphylococcus aureus [33] = experiment: Antimicrobial activity against vancomycin resistant Staphylococcus aureus VRS-1 expressing SCCmec type 2 element by microdilution method; in short: as §3
# Staphylococcus aureus [34] = experiment: Antimicrobial activity against vancomycin resistant Staphylococcus aureus VRS-2 expressing SCCmec type 2 element by microdilution method; in short: as §3
# Staphylococcus aureus [35] = experiment: Antimicrobial activity against vancomycin resistant Staphylococcus aureus VRS-3 expressing SCCmec type 4 element by microdilution method; in short: as §3
# Staphylococcus aureus [36] = experiment: Antimicrobial activity against vancomycin resistant Staphylococcus aureus VRS-4 expressing SCCmec type 4 element by microdilution method; in short: as §3
# Staphylococcus aureus [37] = experiment: Antimicrobial activity against vancomycin resistant Staphylococcus aureus VRS-5 expressing SCCmec type 2 element by microdilution method; in short: as §3
# Staphylococcus aureus [38] = experiment: Antimicrobial activity against vancomycin resistant Staphylococcus aureus VRS-6 expressing SCCmec type 2 element by microdilution method; in short: as §3
smiles,measurement,setting,value
CC(=O)NC[C@H]1CN(c2ccc(N3CCOCC3)c(F)c2)C(=O)O1 [LINEZOLID],MIC50,Staphylococcus aureus [1],2 µg/mL
same,MIC90,Staphylococcus aureus [1],2 µg/mL
same,MBC,Staphylococcus aureus [2],> 8 µg/mL
same,MBC,Staphylococcus aureus [3],> 4 µg/mL
same,MIC50,Staphylococcus aureus [4],2 µg/mL
same,MIC90,Staphylococcus aureus [4],2 µg/mL
same,Activity,Staphylococcus aureus [5],100%
same,MBC50,Staphylococcus aureus [6],4 µg/mL
same,MBC90,Staphylococcus aureus [6],>8 µg/mL
same,MBC,Staphylococcus aureus [6],> 1 µg/mL
same,MIC,Staphylococcus aureus [7],1 µg/mL
same,MIC50,Staphylococcus aureus [7]; Staphylococcus aureus,2 µg/mL
same,MIC,"Staphylococcus aureus [7]; Staphylococcus aureus, read-out: MIC",1.48 µg/mL
same,Activity,Staphylococcus aureus [8],100%
same,MIC50,Staphylococcus aureus [9],2 µg/mL
same,MIC90,Staphylococcus aureus [9],2 µg/mL
same,MBC50,Staphylococcus aureus [10],>8 µg/mL
same,MIC,Staphylococcus aureus [11],1 µg/mL
same,MIC,Staphylococcus aureus [12],1 µg/mL
same,MIC,Staphylococcus aureus [13],1 µg/mL
same,MIC,Staphylococcus aureus [14],1 µg/mL
same,MIC,Staphylococcus aureus [15],1 µg/mL
same,MIC,Staphylococcus aureus [16],1 µg/mL
same,MIC,Staphylococcus aureus [17],1 µg/mL
same,MIC,Staphylococcus aureus [18],1 µg/mL
same,MIC,Staphylococcus aureus [19],0.5 µg/mL
same,MIC,Staphylococcus aureus [20],1 µg/mL
same,MIC,Staphylococcus aureus [21],1 µg/mL
same,MIC,Staphylococcus aureus [22],1 µg/mL
same,MIC,Staphylococcus aureus [23],1 µg/mL
CN[C@H](CC(C)C)C(=O)N[C@H]1C(=O)N[C@@H](CC(N)=O)C(=O)N[C@H]2C(=O)N[C@H]3C(=O)N[C@H](C(=O)N[C@H](C(=O)O)c4cc(O)cc(O)c4-c4cc3ccc4O)[C@H](O)c3ccc(c(Cl)c3)Oc3cc2cc(c3O[C@@H]2O[C@H](CO)[C@@H](O)[C@H](O)[C@H]2O[C@H]2C[C@](C)(N)[C@H](O)[C@H](C)O2)Oc2ccc(cc2Cl)[C@H]1O [VANCOMYCIN],MIC,Staphylococcus aureus [24],> 64 µg/mL
same,MIC50,Staphylococcus aureus [1],1 µg/mL
same,MIC90,Staphylococcus aureus [1],1 µg/mL
same,Activity,Staphylococcus aureus [25],100%
same,Activity,Staphylococcus aureus [26],0%
same,MBC50,Staphylococcus aureus [2],>64 µg/mL
same,MBC90,Staphylococcus aureus [2],>64 µg/mL
same,MBC,Staphylococcus aureus [2],> 64 µg/mL
same,MBC50,Staphylococcus aureus [3],1 µg/mL
same,MBC90,Staphylococcus aureus [3],1 µg/mL
same,MBC,Staphylococcus aureus [3],0.5 µg/mL
same,MIC50,Staphylococcus aureus [4],4 µg/mL
same,MIC90,Staphylococcus aureus [4],8 µg/mL
same,Activity,Staphylococcus aureus [5],13%
same,Activity,Staphylococcus aureus [27],0%
same,Activity,Staphylococcus aureus [28],100%
same,MBC50,Staphylococcus aureus [6],4 µg/mL
same,MBC90,Staphylococcus aureus [6],8 µg/mL
same,MBC,Staphylococcus aureus [6],1 µg/mL
same,MIC50,Staphylococcus aureus [7]; Staphylococcus aureus,2 µg/mL
same,Activity,Staphylococcus aureus [8],100%
same,Activity,Staphylococcus aureus [29],0%
same,MIC50,Staphylococcus aureus [9],> 64 µg/mL
same,MIC90,Staphylococcus aureus [9],> 64 µg/mL
same,Activity,Staphylococcus aureus [30],0%
same,MBC50,Staphylococcus aureus [10],2 µg/mL
same,MBC,"Staphylococcus aureus [10]; Staphylococcus aureus, read-out: MBC",2 µg/mL
same,MIC,Staphylococcus aureus [31],8 µg/mL
same,MIC,Staphylococcus aureus [11],8 µg/mL
same,MIC,Staphylococcus aureus [18],8 µg/mL
same,MIC,Staphylococcus aureus [19],8 µg/mL
same,MIC,Staphylococcus aureus [32],8 µg/mL
same,MIC,Staphylococcus aureus [33],> 64 µg/mL
same,MIC,Staphylococcus aureus [34],32 µg/mL
same,MIC,Staphylococcus aureus [35],32 µg/mL
same,MIC,Staphylococcus aureus [36],> 64 µg/mL
same,MIC,Staphylococcus aureus [37],> 64 µg/mL
same,MIC,Staphylococcus aureus [38],> 64 µg/mL
same,MIC,Staphylococcus aureus [21],> 64 µg/mL
same,MIC,Staphylococcus aureus [22],> 64 µg/mL
same,MIC,Staphylococcus aureus [23],> 64 µg/mL
